From ChEMBL document CHEMBL1123363, “(5-Amino-1,3-dimethyl-1H-pyrazol-4-yl)(2-fluorophenyl)methanones . A series of novel potential antipsychotic agents” (J Med Chem, 1986)
Values belong to the molecule of their own block, whether it stands above or below them.

Columns and labels:
[1] = target: T1, Beta-1 adrenergic receptor (Rattus norvegicus, UniProt P18090); test: Binding affinity against beta-1 adrenergic receptor in rat brain using [3H]DHA; type: tissue-based
In short: (§1)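 β1 sites in rat cerebral cortex membranes (male Long-Evans, 150–250 g) with [3H]dihydroalprenolol at 0.5 nM final. (-)-Alprenolol at 1 μM final defined the reference. IC50 from four or five concentrations by nonlinear curve fit.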

Rattus norvegicus [2] = test: Compound was tested for its effect on norepinephrine turnover in rat at dose of 64 mg/kg ip; type: functional; details: route intraperitoneal
In short: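 Rats were given compound or vehicle ip 30 min before α-methyl-p-tyrosine (250 mg/kg ip) and killed 4 h later. Brain NE and DA were measured spectrofluorometrically, with at least five determinations per value, and expressed as % of vehicle-treated levels ± SEM.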

Rattus norvegicus [3] = test: Antagonized affect on the accumulation of the brain dopamine induced by butyrolactone (GBL) at 25 mg/kg after intraperitoneal administration; type: functional; parameters: scale not given: the % may be the effect or the level left
In short: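 Rats received test compound ip 30 min before γ-butyrolactone (750 mg/kg ip) and were killed 1 h after GBL. Dopamine in brain minus brain stem and cerebellum (four to six rats) was measured spectrofluorometrically and expressed as % of the GBL-treated group.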

Canis familiaris [4] = test: Emesis test in dogs was determined when dose administered per orally; type: functional; details: Canis lupus familiaris, po; read-out: MED
In short: (§2)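 Fasted dogs (7–12 kg), normally three per dose, were dosed orally and observed hourly for up to 6 h for emesis and other autonomic or behavioural signs. The minimal effective dose was the lowest dose producing emesis in any animal.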

[5] = target: Dopamine receptor (Rattus norvegicus) (UniProt P25115+P19020+P30729+P18901+P61169); test: Compound was tested for its effect on norepinephrine turnover in rat at dose of 10+/-250 mg/kg; type: functional, organism-based; details: in the assay text read “64+/-250 mg/kg” for “10+/-250 mg/kg”
In short: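 Male Long-Evans rats were given vehicle or agent ip 30 min before α-methyl-p-tyrosine (250 mg/kg) and killed 4 h after it. Brain NE and DA were isolated on Sephadex G-10 and measured spectrofluorometrically. Values are percent of vehicle-treated, with at least five determinations per value.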

Rattus norvegicus [6] = test: Inhibition of conditional avoid in rats after peroral administration; type: functional; details: po
In short: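 Fasted male Wistar rats (150–250 g) were trained to jump to a platform at a buzzer to avoid grid shock (1.1 mA/s). After oral dosing they were tested every 20 min for 6 h over 19 trials, 10 rats per dose, each rat used once. Peak effect was the mean of the four consecutive trials with the largest effect, computed from response latency. ED50 read graphically from at least three doses.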

[7] = target: T1, Beta-1 adrenergic receptor; test: Binding affinity against the beta-1 adrenergic receptor using [3H]- DHA; in short: as §1
[8] = target: GABA-A receptor; anion channel; test: Displacement of [3H]-GABA from rat brain Gamma-aminobutyric acid receptor
In short: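 GABA binding in membranes of rat whole brain minus cerebellum and brain stem (male Long-Evans, 150–250 g), using [3H]-GABA at 25 nM final. GABA at 1 mM final was the reference. IC50 from four or five concentrations by nonlinear curve fitting.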

Canis familiaris [9] = test: Emesis test in dogs was determined when administered perorally; type: functional; details: Canis lupus familiaris, po; read-out: MED; in short: as §2
Rattus norvegicus [10] = test: Compound was tested for its affect on the accumulation of the dopamine metabolite homovanillic acid (HAV) in the rat striatum at 83 mg/kg dose after peroral administration; type: functional; details: route oral
In short: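 Male Long–Evans rats were dosed orally and decapitated 2 h later. Striatal HVA was isolated on Sephadex G-10 and measured spectrofluorometrically, expressed as % control ± SEM.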

Mus musculus = test: Effective dose required for inhibition of locomotion/ataxia in mice administered intraperitoneally; type: functional; details: ip
In short: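 Male Swiss–Webster mice (20–30 g, unfasted), nine per dose in groups of three, dosed ip in 0.2% methocel (dose as parent compound) 1 h before testing. Ataxia was scored first on an inverted screen over 60 s as % of mice falling. […] ED50 from at least three doses.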

Rattus norvegicus [11] = organism: Rattus norvegicus; test: Effective dose required for inhibition of Sidman avoidance in rats; type: functional
In short: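 Mature male Long–Evans rats, trained on a modified Sidman avoidance schedule in lever-equipped operant chambers, were dosed orally and tested in 6-h sessions. Inhibition was expressed as % of each animal's own nondrug responding. At least three doses were given to four animals, with sessions at least 1 week apart. ED50 from nonlinear regression of dose–effect.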

T1 sequence (P18090 whole entry): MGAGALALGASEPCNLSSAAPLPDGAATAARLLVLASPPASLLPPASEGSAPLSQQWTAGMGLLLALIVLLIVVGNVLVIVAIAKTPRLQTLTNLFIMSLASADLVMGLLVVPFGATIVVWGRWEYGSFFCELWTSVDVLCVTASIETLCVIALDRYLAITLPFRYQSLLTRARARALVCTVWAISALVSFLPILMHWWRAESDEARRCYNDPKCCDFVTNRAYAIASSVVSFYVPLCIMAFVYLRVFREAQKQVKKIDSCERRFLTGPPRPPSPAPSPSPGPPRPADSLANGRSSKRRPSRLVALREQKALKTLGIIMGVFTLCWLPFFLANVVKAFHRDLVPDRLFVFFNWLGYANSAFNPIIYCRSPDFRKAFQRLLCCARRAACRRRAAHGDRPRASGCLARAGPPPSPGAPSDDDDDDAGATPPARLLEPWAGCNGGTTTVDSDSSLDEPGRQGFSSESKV

IC50 [1]: > 10 µM
Control [5]: 53.7%
Structure (SMILES): Cc1nn(C)c(NC(=O)CNCCCN2CCCCC2C)c1C(=O)c1ccccc1F (configuration not stated)
Control (Rattus norvegicus [2]): 102.8%
Control (Rattus norvegicus [3]): 91.2%
minimal effective dose (Canis familiaris [4]): 56 mg/kg
ED50 (Rattus norvegicus [6]): 43.5 mg/kg

IC50 [7]: > 10 µM
IC50 [8]: > 10 µM
Structure (SMILES): CCN(CC)CC(=O)Nc1c(C(=O)c2ccccc2F)c(C)nn1C
minimal effective dose (Canis familiaris [9]): 56 mg/kg
Control (Rattus norvegicus [10]): 102.1%

Structure (SMILES): Cc1nn(C)c(N)c1C(=O)c1ccccc1F
ED50 (Mus musculus): 8 mg/kg
ED50 (Rattus norvegicus [11]): 20 mg/kg
